{"source": "ChEMBL document CHEMBL4400562", "about": "“Plumbagin Increases Paclitaxel-Induced Cell Death and Overcomes Paclitaxel Resistance in Breast Cancer Cells through ERK-Mediated Apoptosis Induction” (J Nat Prod, 2019)", "key": {"MDA-MB-468 [1]": {"system": "MDA-MB-468", "experiment": "Synergistic cytotoxicity against human MDA-MB-468 cells assessed as combination index at 0.5 to 2 uM after 24 hrs in presence of 5 to 20 nM of paclitaxel by MTT assay", "assay_type": "functional", "how_it_was_run": "(§1)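 The Chou–Talalay median-effect method was applied to 24 h MTT viability data. Five fixed-ratio plumbagin (μM)/paclitaxel (nM) combinations were used: for MCF-7 1/0.5, 2/1, 3/3, 4/5, 5/10. Cell-line-specific series were used for BT474 and MDA-MB-468. Single agents were run in parallel. CI was computed at several effect levels.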"}, "BT-474 [2]": {"system": "BT-474", "experiment": "Synergistic cytotoxicity against human BT474 cells assessed as combination index at 1 to 5 uM after 24 hrs in presence of 0.1 to 20 nM of paclitaxel by MTT assay", "assay_type": "functional", "how_it_was_run": "as §1"}, "MCF7 [3]": {"system": "MCF7", "experiment": "Synergistic cytotoxicity against human MCF7 cells assessed as combination index at 1 to 5 uM after 24 hrs in presence of 0.5 to 10 nM of paclitaxel by MTT assay", "assay_type": "functional", "how_it_was_run": "as §1"}, "MCF7 [4]": {"system": "MCF7", "experiment": "Induction of apoptosis in human MCF7 cells up to 3 uM after 24 hrs in presence of 1 nM of paclitaxel by Annexin V-phycoerythrin/7-AAD staining based flow cytometric analysis relative to control", "assay_type": "functional", "how_it_was_run": "(§2)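 Cells were treated for 24 h with single agents or combinations, then washed in annexin-binding buffer and stained with annexin V-PE and 7-AAD for 30 min at 15 °C in the dark. Apoptotic fraction was read by flow cytometry. DMSO was 0.5% final. Data from at least three independent experiments, one-way ANOVA with Tukey's test.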"}, "BT-474 [5]": {"system": "BT-474", "experiment": "Induction of apoptosis in human BT474 cells up to 2.5 uM after 24 hrs in presence of 2 nM of paclitaxel by Annexin V-phycoerythrin/7-AAD staining based flow cytometric analysis relative to control", "assay_type": "functional", "how_it_was_run": "as §2"}, "MCF7 [6]": {"system": "MCF7", "experiment": "Induction of apoptosis in human MCF7 cells pre-treated with ERK1/2 siRNA at 2 uM in presence of 1 nM paclitaxel by Annexin V-phycoerythrin/7-AAD staining based flow cytometric analysis relative to control", "assay_type": "functional, cell-based", "how_it_was_run": "(§3)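 Cells were transiently transfected for 24 h with ERK1 and ERK2 siRNA (0.5 μg) or scrambled control siRNA, with knockdown checked by Western blot. Cells were then treated for 24 h with the combination, stained with annexin V-PE and 7-AAD, and analysed by flow cytometry. Apoptosis was compared against control-siRNA cells.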"}, "MDA-MB-468 [7]": {"system": "MDA-MB-468", "experiment": "Induction of apoptosis in human MDA-MB-468 cells at 0.2 uM after 24 hrs in presence of 1 nM of paclitaxel by Annexin V-phycoerythrin/7-AAD staining based flow cytometric analysis relative to control", "assay_type": "functional", "how_it_was_run": "as §2"}, "MDA-MB-468 [8]": {"system": "MDA-MB-468", "experiment": "Induction of apoptosis in human MDA-MB-468 cells at 0.5 uM after 24 hrs in presence of 1 nM of paclitaxel by Annexin V-phycoerythrin/7-AAD staining based flow cytometric analysis relative to control", "assay_type": "functional", "how_it_was_run": "as §2"}, "[9]": {"molecular_target": "T1, Mitogen-activated protein kinase; ERK1/ERK2 (Homo sapiens) (UniProt P27361+P28482)", "T1 sequence (P27361 whole entry, looked up)": "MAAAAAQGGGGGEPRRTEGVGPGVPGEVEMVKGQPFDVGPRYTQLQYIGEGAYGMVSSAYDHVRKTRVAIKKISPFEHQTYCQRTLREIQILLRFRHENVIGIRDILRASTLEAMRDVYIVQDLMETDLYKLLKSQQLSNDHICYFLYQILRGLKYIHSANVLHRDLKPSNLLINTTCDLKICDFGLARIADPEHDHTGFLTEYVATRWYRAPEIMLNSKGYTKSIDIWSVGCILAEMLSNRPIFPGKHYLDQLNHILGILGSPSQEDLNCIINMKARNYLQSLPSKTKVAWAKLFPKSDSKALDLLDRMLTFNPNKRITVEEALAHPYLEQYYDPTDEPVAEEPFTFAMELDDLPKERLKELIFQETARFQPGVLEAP", "T1 sequence (P28482 whole entry, looked up)": "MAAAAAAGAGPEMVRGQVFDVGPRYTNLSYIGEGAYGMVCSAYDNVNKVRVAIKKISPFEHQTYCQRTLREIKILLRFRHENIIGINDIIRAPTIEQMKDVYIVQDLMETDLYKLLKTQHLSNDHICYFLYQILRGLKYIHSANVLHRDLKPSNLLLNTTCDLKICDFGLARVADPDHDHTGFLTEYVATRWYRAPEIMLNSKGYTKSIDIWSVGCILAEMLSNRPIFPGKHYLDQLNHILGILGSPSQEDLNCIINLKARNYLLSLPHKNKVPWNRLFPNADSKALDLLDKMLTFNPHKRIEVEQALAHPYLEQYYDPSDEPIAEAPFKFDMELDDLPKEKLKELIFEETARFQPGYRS", "experiment": "Inhibition of ERK1/2 in human MCF7 cells assessed as reduction in EGF-induced phosphorylation of ERK1/2 level up to 1 uM preincubated for 24 hrs followed by EGF addition and measured after 30 mins by Western blot analysis", "assay_type": "cell-based"}, "[10]": {"molecular_target": "T1, Mitogen-activated protein kinase; ERK1/ERK2 (Homo sapiens)", "experiment": "Inhibition of ERK1/2 in human BT474 cells assessed as reduction in EGF-induced phosphorylation of ERK1/2 level up to 1 uM preincubated for 24 hrs followed by EGF addition and measured after 30 mins by Western blot analysis", "assay_type": "cell-based"}, "[11]": {"molecular_target": "T1, Mitogen-activated protein kinase; ERK1/ERK2 (Homo sapiens)", "experiment": "Inhibition of ERK1/2 in human MDA-MB-468 cells assessed as reduction in EGF-induced phosphorylation of ERK1/2 level up to 0.5 uM preincubated for 24 hrs followed by EGF addition and measured after 30 mins by Western blot analysis", "assay_type": "cell-based"}, "[12]": {"molecular_target": "T1, Mitogen-activated protein kinase; ERK1/ERK2 (Homo sapiens)", "experiment": "Inhibition of ERK1/2 in human MCF7 cells assessed as reduction in EGF-induced phosphorylation of ERK1/2 at Thr202/Tyr204 residues up to 3 uM preincubated for 1 hrs followed by EGF addition and measured after 30 mins by AlphaScreen analysis relative to control", "assay_type": "cell-based"}, "[13]": {"molecular_target": "T1, Mitogen-activated protein kinase; ERK1/ERK2 (Homo sapiens)", "experiment": "Inhibition of ERK1/2 in human BT474 cells assessed as reduction in EGF-induced phosphorylation of ERK1/2 at Thr202/Tyr204 residues up to 2 uM preincubated for 1 hrs followed by EGF addition and measured after 30 mins by AlphaScreen analysis relative to control", "assay_type": "cell-based"}, "[14]": {"molecular_target": "T1, Mitogen-activated protein kinase; ERK1/ERK2 (Homo sapiens)", "experiment": "Inhibition of ERK1/2 in human MDA-MB-468 cells assessed as reduction in EGF-induced phosphorylation of ERK1/2 at Thr202/Tyr204 residues up to 1 uM preincubated for 1 hrs followed by EGF addition and measured after 30 mins by AlphaScreen analysis relative to control", "assay_type": "cell-based"}, "[15]": {"molecular_target": "T1, Mitogen-activated protein kinase; ERK1/ERK2 (Homo sapiens)", "experiment": "Inhibition of ERK1/2 in human MCF7 cells assessed as reduction in paclitaxel-induced phosphorylation of ERK1/2 at Thr202/Tyr204 residues up to 3 uM preincubated for 1 hrs followed by 1 nM paclitaxel addition and measured after 30 mins by AlphaScreen analysis relative to control", "assay_type": "cell-based"}, "[16]": {"molecular_target": "T1, Mitogen-activated protein kinase; ERK1/ERK2 (Homo sapiens)", "experiment": "Inhibition of ERK1/2 in human BT474 cells assessed as reduction in paclitaxel-induced phosphorylation of ERK1/2 at Thr202/Tyr204 residues up to 2 uM preincubated for 1 hrs followed by 1 nM paclitaxel addition and measured after 30 mins by AlphaScreen analysis relative to control", "assay_type": "cell-based"}, "[17]": {"molecular_target": "T1, Mitogen-activated protein kinase; ERK1/ERK2 (Homo sapiens)", "experiment": "Inhibition of ERK1/2 in human MDA-MB-468 cells assessed as reduction in paclitaxel-induced phosphorylation of ERK1/2 at Thr202/Tyr204 residues up to 1 uM preincubated for 1 hrs followed by 1 nM paclitaxel addition and measured after 30 mins by AlphaScreen analysis relative to control", "assay_type": "cell-based"}, "MDA-MB-468 [18]": {"system": "MDA-MB-468", "experiment": "Induction of apoptosis in human MDA-MB-468 cells pre-treated with ERK1/2 siRNA at 0.2 uM in presence of 1 nM paclitaxel by Annexin V-phycoerythrin/7-AAD staining based flow cytometric analysis relative to control", "assay_type": "functional", "how_it_was_run": "as §3"}, "BT-474 [19]": {"system": "BT-474", "experiment": "Induction of apoptosis in human BT474 cells pre-treated with ERK1/2 siRNA at 1.5 uM in presence of 2 nM paclitaxel by Annexin V-phycoerythrin/7-AAD staining based flow cytometric analysis relative to control", "assay_type": "functional, cell-based", "how_it_was_run": "as §3"}, "MCF7 [20]": {"system": "MCF7", "experiment": "Cytotoxicity against human MCF7 cells assessed as reduction in cell viability after 24 hrs by MTT assay", "details": "MCF7, 24 h"}, "MCF7/PTX [21]": {"system": "MCF7/PTX", "experiment": "Cytotoxicity against paclitaxel-resistant human MCF7/PTX cells assessed as reduction in cell viability after 24 hrs by MTT assay", "assay_type": "functional, cell-based", "how_it_was_run": "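MTT viability after 24 h exposure. MCF-7/PTX cells were derived from MCF-7 by three months of culture in rising paclitaxel (0.4 to 6.0 nM). Cells grew in RPMI with 10% FBS at 37 °C, 5% CO2. Compounds were dissolved in DMSO, 0.5% final. At least three independent experiments.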"}, "MCF7/PTX [22]": {"system": "MCF7/PTX", "experiment": "Induction of apoptosis in paclitaxel-resistant human MCF7/PTX cells at 3 uM after 24 hrs by Annexin V-phycoerythrin/7-AAD staining based flow cytometric analysis relative to control", "assay_type": "functional", "how_it_was_run": "as §2"}, "MCF7 [23]": {"system": "MCF7", "experiment": "Induction of apoptosis in human MCF7 cells at 3 uM after 24 hrs by Annexin V-phycoerythrin/7-AAD staining based flow cytometric analysis relative to control", "assay_type": "functional", "how_it_was_run": "as §2"}, "[24]": {"molecular_target": "T1, Mitogen-activated protein kinase; ERK1/ERK2 (Homo sapiens)", "experiment": "Inhibition of ERK1/2 in paclitaxel-resistant human MCF7/PTX cells assessed as reduction in paclitaxel-induced phosphorylation of ERK1/2 at Thr202/Tyr204 residues up to 3 uM preincubated for 1 hrs followed by 1 nM paclitaxel addition and measured after 30 mins by AlphaScreen analysis", "assay_type": "cell-based"}, "MCF7/PTX [25]": {"system": "MCF7/PTX", "experiment": "Potentiation of paclitaxel-induced apoptosis in paclitaxel-resistant human MCF7/PTX cells at 2 uM after 24 hrs by Annexin V-phycoerythrin/7-AAD staining based flow cytometric analysis", "assay_type": "functional, cell-based", "how_it_was_run": "as §2"}, "MCF7 [26]": {"system": "MCF7", "experiment": "Induction of apoptosis in human MCF7 cells at 1 nM after 24 hrs by Annexin V-phycoerythrin/7-AAD staining based flow cytometric analysis relative to control", "assay_type": "functional"}, "BT-474 [27]": {"system": "BT-474", "experiment": "Induction of apoptosis in human BT474 cells at 2 nM after 24 hrs by Annexin V-phycoerythrin/7-AAD staining based flow cytometric analysis relative to control", "assay_type": "functional"}, "MDA-MB-468 [28]": {"system": "MDA-MB-468", "experiment": "Induction of apoptosis in human MDA-MB-468 cells at 1 nM after 24 hrs by Annexin V-phycoerythrin/7-AAD staining based flow cytometric analysis relative to control", "assay_type": "functional"}}, "note": "Activity calls are given as the source filed them. The calls are words filed in the database; no cut-off is given here."}
{"smiles": "CC1=CC(=O)c2c(O)cccc2C1=O", "note": "[PLUMBAGIN]", "values": [{"measurement": "CI", "setting": "MDA-MB-468 [1]", "value": "0.5 - 1"}, {"measurement": "CI", "setting": "BT-474 [2]", "value": 0.6}, {"measurement": "CI", "setting": "MCF7 [3]", "value": 0.9}, {"measurement": "Activity", "setting": "MCF7 [4]", "value": 10, "unit": "%"}, {"measurement": "Activity", "setting": "BT-474 [5]", "value": 15, "unit": "%"}, {"measurement": "Activity", "setting": "MCF7 [6]", "value": "Active"}, {"measurement": "Activity", "setting": "MDA-MB-468 [7]", "value": 20, "unit": "%"}, {"measurement": "Activity", "setting": "MDA-MB-468 [8]", "value": 35, "unit": "%"}, {"measurement": "inhibition", "setting": "[9]", "value": "Active"}, {"measurement": "inhibition", "setting": "[10]", "value": "Active"}, {"measurement": "inhibition", "setting": "[11]", "value": "Active"}, {"measurement": "inhibition", "setting": "[12]", "value": "Active"}, {"measurement": "inhibition", "setting": "[13]", "value": "Active"}, {"measurement": "inhibition", "setting": "[14]", "value": "Active"}, {"measurement": "inhibition", "setting": "[15]", "value": "Active"}, {"measurement": "inhibition", "setting": "[16]", "value": "Active"}, {"measurement": "inhibition", "setting": "[17]", "value": "Active"}, {"measurement": "Activity", "setting": "MDA-MB-468 [18]", "value": 25, "unit": "%"}, {"measurement": "Activity", "setting": "BT-474 [19]", "value": "Active"}, {"measurement": "IC50", "setting": "MCF7 [20]", "value": 3.5, "unit": "µM"}, {"measurement": "IC50", "setting": "MCF7/PTX [21]", "value": 3.5, "unit": "µM"}, {"measurement": "Activity", "setting": "MCF7/PTX [22]", "value": 20, "unit": "%"}, {"measurement": "Activity", "setting": "MCF7 [23]", "value": 20, "unit": "%"}, {"measurement": "inhibition", "setting": "[24]", "value": "Active"}, {"measurement": "Activity", "setting": "MCF7/PTX [25]", "value": "Active"}]}
{"smiles": "CC(=O)O[C@H]1C(=O)[C@@]2(C)[C@H]([C@H](OC(=O)c3ccccc3)[C@]3(O)C[C@H](OC(=O)[C@H](O)[C@@H](NC(=O)c4ccccc4)c4ccccc4)C(C)=C1C3(C)C)[C@]1(OC(C)=O)CO[C@@H]1C[C@@H]2O", "note": "[PACLITAXEL]", "values": [{"measurement": "Activity", "setting": "MCF7 [26]", "value": "10 - 15%"}, {"measurement": "Activity", "setting": "BT-474 [27]", "value": "10 - 15%"}, {"measurement": "Activity", "setting": "MDA-MB-468 [28]", "value": "10 - 15%"}]}
